# Experimental data published in ChEMBL document CHEMBL2046401, “Detailed structure-activity relationship of indolecarboxamides as H4 receptor ligands” (Eur J Med Chem, 2012).
# Test system: not listed separately
# Test: Half life in human liver microsomes
# Type: ADME, Microsome
# Details: not given
row,Structure (SMILES),half-life [min]
1,Cc1cc(Cl)cc2cc(C(=O)N3CCNCC3)[nH]c12,> 90
2,CNC1CN(C(=O)c2cc3cc(Cl)cc(C)c3[nH]2)C1,> 90
3,CN[C@@H]1CCN(C(=O)c2cc3cc(Cl)cc(C)c3[nH]2)C1,> 90
4,Cc1cc(Cl)cc2cc(C(=O)N3CCN(C)CC3)[nH]c12,> 45

# The next lines start with the values.
row,half-life [min],Structure (SMILES)
1,> 90,Cc1cc(Cl)cc2cc(C(=O)N3CC(N4CCCC4)C3)[nH]c12
2,66,CN1CCN(C(=O)c2cc3cc(Cl)cc(N)c3[nH]2)CC1

# Molecular target: Histamine H4 receptor (Homo sapiens, UniProt Q9H3N8)
# Test: Displacement of [3H]histamine from human histamine H4 receptor expressed in HEK cells
# Type: cell-based, HEK293
# Details: not given
row,Structure (SMILES),Ki [nM]
1,CN1CCN(C(=O)c2cc3c(F)c(Cl)ccc3[nH]2)CC1,6.31
2,CN1CCCN(C(=O)c2cc3cccc(F)c3[nH]2)CC1,398
3,Cc1cccc2cc(C(=O)N3CC(N4CCCC4)C3)[nH]c12,79.4
4,Cc1cccc2cc(C(=O)N3CCN(C)CC3)[nH]c12,12.6
5,Cc1cc(Cl)cc2cc(C(=O)N3CCNCC3)[nH]c12,12.6
6,COc1ccc2[nH]c(C(=O)N3CCN(C)CC3)cc2c1,1000
7,CN1CCN(C(=O)c2cc3ccc([N+](=O)[O-])cc3[nH]2)CC1,2000
8,COc1cccc2cc(C(=O)N3CCN(C)CC3)[nH]c12,2510
9,CNC1CN(C(=O)c2cc3cc(Cl)cc(C)c3[nH]2)C1,200
10,COc1ccc2cc(C(=O)N3CCN(C)CC3)[nH]c2c1,15800
11,CN1CCN(C(=O)c2cc3ncccc3[nH]2)CC1,3980
12,CN1CCN(C(=O)c2cc3c(O)cccc3[nH]2)CC1,158
13,CN1CCCN(C(=O)c2cc3cc(Cl)cc(F)c3[nH]2)CC1,63.1
14,CN1CCN(C(=O)c2cc3cc([N+](=O)[O-])ccc3[nH]2)CC1,79.4
15,O=C(c1cc2cc(Cl)cc(F)c2[nH]1)N1CCNCC1,20
16,CN1CCN(C(=O)c2cc3c(N)cccc3[nH]2)CC1,316
17,CN1CCN(C(=O)c2cc3cccc([N+](=O)[O-])c3[nH]2)CC1,794
18,CN1CCN(C(=O)c2cc3c(Cl)c(Cl)ccc3[nH]2)CC1,6.31
19,COc1cccc2cc(C(=O)N3CCCN(C)CC3)[nH]c12,15800
20,O=C(c1cc2cc(Cl)ccc2[nH]1)N1CCCNCC1,63.1

row,Structure (SMILES),Ki [nM]
1,CN1CCN(C(=O)c2cc3cc(O)ccc3[nH]2)CC1,25.1
2,CN1CCN(C(=O)c2cc3c(F)cccc3[nH]2)CC1,31.6
3,CN1CCN(C(=O)c2cc3cccc(F)c3[nH]2)CC1,20
4,CN[C@@H]1CCN(C(=O)c2cc3cc(Cl)cc(C)c3[nH]2)C1,251
5,O=C(c1cc2cc(Cl)ccc2[nH]1)N1CCNCC1,12.6
6,CN1CCN(C(=O)c2cc3cccc(N)c3[nH]2)CC1,15.8
7,O=C(c1cc2cc(Cl)cc(F)c2[nH]1)N1CC(N2CCCC2)C1,15.8
8,Cc1cccc2cc(C(=O)N3CCCN(C)CC3)[nH]c12,1580
9,CN[C@@H]1CCN(C(=O)c2cc3cccc(F)c3[nH]2)C1,501
10,Cc1cc(Cl)cc2cc(C(=O)N3CCN(C)CC3)[nH]c12,6.31
11,CN1CCN(C(=O)c2cc3c(F)ccc(F)c3[nH]2)CC1,79.4
12,CN1CCN(C(=O)c2cc3cccc(Cl)c3[nH]2)CC1,20
13,CN1CCN(C(=O)c2cc3ccc(N)cc3[nH]2)CC1,79.4
14,CN1CCCN(C(=O)c2cc3cc(Cl)ccc3[nH]2)CC1,39.8
15,O=C(c1cc2cccc(F)c2[nH]1)N1CCNCC1,100
16,O=C(c1cc2cc(Cl)ccc2[nH]1)N1CC(N2CCCC2)C1,10
17,Cc1cccc2cc(C(=O)N3CCNCC3)[nH]c12,39.8
18,CN[C@@H]1CCN(C(=O)c2cc3cc(Cl)cc(F)c3[nH]2)C1,251
19,CN1CCN(C(=O)c2cc3cc(Cl)cc([N+](=O)[O-])c3[nH]2)CC1,398

# More lines, in order of falling Ki, values ahead:
row,Ki [nM],Structure (SMILES)
1,12600,CC(=O)c1ccc2[nH]c(C(=O)N3CCN(C)CC3)cc2c1
2,6310,CN1CCN(C(=O)c2cc3cnccc3[nH]2)CC1
3,5010,CC(=O)c1cccc2[nH]c(C(=O)N3CCN(C)CC3)cc12
4,5010,CN1CCCN(C(=O)c2cc3cccc(C(F)(F)F)c3[nH]2)CC1
5,2510,CN1CCN(C(=O)c2cc3ccccc3s2)CC1
6,2000,CN1CCN(C(=O)c2cc3ccncc3[nH]2)CC1
7,2000,CN1CCN(C(=O)c2cc3cccnc3[nH]2)CC1
8,1000,CN1CCN(C(=O)c2cc3cccc(C(F)(F)F)c3[nH]2)CC1
9,1000,COc1cccc2[nH]c(C(=O)N3CCN(C)CC3)cc12
10,794,CN1CCN(C(=O)c2cc3c([N+](=O)[O-])cccc3[nH]2)CC1
11,631,CN[C@@H]1CCN(C(=O)c2cc3cccc(C)c3[nH]2)C1
12,398,CN1CCCN(C(=O)c2cc3ccccc3[nH]2)CC1
13,398,CNC1CN(C(=O)c2cc3cccc(F)c3[nH]2)C1
14,398,CNC1CN(C(=O)c2cc3cccc(C)c3[nH]2)C1
15,251,CN1CCN(C(=O)c2cc3cc(Cl)ccc3o2)CC1
16,251,CN1CCCN(C(=O)c2cc3c(F)cccc3[nH]2)CC1
17,158,CN1CCN(C(=O)c2cc3ccc(Cl)cc3[nH]2)CC1
18,100,CNC1CN(C(=O)c2cc3cc(Cl)cc(F)c3[nH]2)C1
19,50.1,Cc1ccc2[nH]c(C(=O)N3CCN(C)CC3)cc2c1
20,39.8,Cc1ccc(F)c2cc(C(=O)N3CCN(C)CC3)[nH]c12
21,39.8,O=C(c1cc2cccc(F)c2[nH]1)N1CC(N2CCCC2)C1
22,31.6,CN1CCN(C(=O)c2cc3c(Cl)cccc3[nH]2)CC1
23,31.6,Cc1cc(Cl)cc2cc(C(=O)N3CC(N4CCCC4)C3)[nH]c12
24,31.6,CN1CCCN(C(=O)c2cc3c(F)c(Cl)ccc3[nH]2)CC1
25,25.1,CN1CCN(C(=O)c2cc3ccc(O)cc3[nH]2)CC1
26,15.8,CN1CCN(C(=O)c2cc3cc(F)ccc3[nH]2)CC1
27,6.31,CN1CCN(C(=O)c2cc3cc(Cl)cc(F)c3[nH]2)CC1
28,5.01,CN1CCN(C(=O)c2cc3cc(Cl)cc(N)c3[nH]2)CC1

# Test system: not listed separately
# Test: Solubility of the compound at pH 6.8
# Type: physicochemical
# Details: buffer
# Outline: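 Solubility determined by the DMSO solution precipitation method.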
row,Structure (SMILES),solubility [µg/mL]
1,Cc1cc(Cl)cc2cc(C(=O)N3CCNCC3)[nH]c12,65
2,CNC1CN(C(=O)c2cc3cc(Cl)cc(C)c3[nH]2)C1,51
3,CN[C@@H]1CCN(C(=O)c2cc3cc(Cl)cc(C)c3[nH]2)C1,59
4,Cc1cc(Cl)cc2cc(C(=O)N3CCN(C)CC3)[nH]c12,57

# Results, then the compound that gave them:
row,solubility [µg/mL],Structure (SMILES)
1,10,Cc1cc(Cl)cc2cc(C(=O)N3CC(N4CCCC4)C3)[nH]c12
2,67,CN1CCN(C(=O)c2cc3cc(Cl)cc(N)c3[nH]2)CC1

# Test system: not listed separately
# Test: Half life in mouse liver microsomes
# Type: ADME, Microsome
# Details: not given
row,Structure (SMILES),half-life [min]
1,Cc1cc(Cl)cc2cc(C(=O)N3CCNCC3)[nH]c12,16
2,CNC1CN(C(=O)c2cc3cc(Cl)cc(C)c3[nH]2)C1,26
3,CN[C@@H]1CCN(C(=O)c2cc3cc(Cl)cc(C)c3[nH]2)C1,27
4,Cc1cc(Cl)cc2cc(C(=O)N3CCN(C)CC3)[nH]c12,2

# More lines, now with the values ahead:
row,half-life [min],Structure (SMILES)
1,11,Cc1cc(Cl)cc2cc(C(=O)N3CC(N4CCCC4)C3)[nH]c12
2,14,CN1CCN(C(=O)c2cc3cc(Cl)cc(N)c3[nH]2)CC1
